Laboratory results as given in ChEMBL document CHEMBL4513216, “Probing the Open Global Health Chemical Diversity Library for Multistage-Active Starting Points for Next-Generation Antimalarials” (ACS Infect Dis, 2020).

Test: Toxicity liver stage against HepG2, at 10uM
Assay type: cell-based
Set-up: test concentration 10 uM, cell line HepG2-A16-CD81EGFP
Conditions: human, HepG2-A16-CD81EGFP cells; read-out: INHIBITION
Procedure, shortened: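 Uninfected HepG2-A16-CD81EGFP cells, 3 × 10^3 per well, 1536-well, plated on prespotted compound at 10 μM final, parasite-free screening media added to match infected plates; puromycin 10 μM positive, DMSO 0.5% negative; run in parallel with 48 h PbLuc assay at 37 °C, 5% CO2; viability by CellTiter-Glo luminescence, normalized to controls.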

Point of comparison: `COc1cc(C)nc(N2CCN(C(=O)CN(C)C(C)C)CC2)n1`, cytotoxicity at 10 µM -14.6%. Against it:
- O=C(CN1C(=O)CCC1=O)N1CCOCC1 — higher, 2.48%
- COc1ncc(C(=O)NCc2ccc(Br)cc2)cn1 — higher, 48.6%
- O=C(Nc1cnccn1)[C@H]1C[C@H]2OCC[C@H]2N(c2ncc(F)cn2)C1 — higher, 16.4%
- CC(C)N1CCC(c2ccnc3c(C(=O)N4CCCC4)ncn23)CC1 — higher, -5.49%
- O=C1CC(c2cccs2)Cc2[nH]c(=O)c(C(=O)NC3CCCC3)cc21 (centres undefined) — higher, 80.5%
- Cc1cc(-c2cnc(N3CCC(O)CC3)nc2C(C)C)on1 — higher, 66.4%
- NC(=O)CN1CCCC(c2cncc(Nc3ncccn3)n2)C1 (centres undefined) — higher, -2.61%
- CCS(=O)(=O)N1CCC(C(=O)NC(Cc2ccsc2)c2nccs2)CC1 (centres undefined) — higher, -2.72%
- C[C@]1(O)CN(CCO)CC[C@@H]1Oc1cccc(F)c1 — higher, -6%
- Cc1ncsc1-c1nnc(C2CCN(Cc3ccccc3F)CC2)o1 — higher, -10.2%
- CC(=O)NC[C@]1(O)CCN(C(=O)c2ccc3c(c2)OCO3)C[C@H]1O — higher, -9.91%
- Cn1nc(C2CCNCC2)c2c(C(=O)NC3CC3)cc(C3CC3)nc21 — higher, 16.2%
- CN1CCN(C(=O)c2cn(-c3ccc(C(F)(F)F)cn3)nn2)CC1 — lower, -63%
- Cc1ccc(OCC(=O)Nc2ccc(S(C)(=O)=O)cc2)cc1C — higher, -2.4%
- c1cnnc(N2CCCC(NCc3nc(-c4ccsc4)no3)C2)c1 (centres undefined) — higher, 7.79%
- Cc1cccc(C(=O)N2CCCN(CCCSCC#N)CC2)c1 — lower, -150%
- COC(=O)c1ccc(CNC(=O)Nc2ccc(=O)n(C)c2)cc1 — higher, -6.8%
- OC1CCN(c2ccc(CNc3nc4ccccc4s3)cc2F)CC1 — higher, 1.71%
- Cc1nnc2n1CC(CNc1cnc3ccccc3n1)CC2 (centres undefined) — lower, -41.5%
- NC(=O)C1=NC2=NS(=O)(=O)c3ccccc3N2N1Cc1ccc(Cl)cc1 — higher, 1.75%
- CC(=O)N(CCc1ccccc1)CC(=O)NC(C)(C)C#N — higher, 8.06%
- CNS(=O)(=O)CCCN(C)Cc1cc(C)ccc1OC — lower, -61%
- Cc1ccccc1CN(C)CC(O)COCc1ccccc1Cl (centres undefined) — higher, 8.49%
- COc1cc(F)c(NCc2nc3ccccc3n2C)cc1OC — higher, 26.5%
- CC(C)(C)c1nc(CN(Cc2cccs2)C2CCS(=O)(=O)C2)cs1 (centres undefined) — higher, 16%
- CN1CCN(Cc2cnc3n2CCN(C(=O)c2ccoc2)C3)CC1 — lower, -80.7%
- COCC1CN(C(=O)CC2Cc3ccccc3C2)Cc2c1cnn2C (centres undefined) — lower, -75.4%
- CC(=O)N1CCC2(CCCN(Cc3ccc(Cl)c(C(F)(F)F)c3)C2)C1 (centres undefined) — higher, 3.22%
- COCC(=O)Nc1ccccc1Sc1c(C)n[nH]c1C — higher, -10.2%
- CC(CN1CCCCCC1)NCc1cc(-c2ccco2)on1 (centres undefined) — higher, 1.56%
- COc1cc(Cc2nc3c([nH]2)CC(C)(C)CNC3=O)cc(OC)c1 — higher, -6.27%
- O=C(CSCC1CC1)N1CCCN(c2ccc(F)cc2)CC1 — higher, -4.43%
- COc1ccc(C(=O)C2CCCN(c3cc(N)ncn3)C2)c(C)c1 (centres undefined) — higher, 5.31%
- CCCc1nc(N2CCC(CCO)CC2)c2cnn(C)c2n1 — higher, 2.28%
- O=C(NCc1nnc2n1CCCC2)c1ccc(C2CCCO2)s1 (centres undefined) — higher, 15.7%
- COCC(=O)N1C[C@H]2CNC[C@@]2(C(=O)NCc2cc(C)n[nH]2)C1 — higher, 8.29%
- COc1nccnc1-c1cc(NC2CCCC2)nc2[nH]ccc12 — higher, 1.97%
- Cc1ccc2nc(C)c(C)c(C(=O)N[C@H]3COC[C@@H]3N3CCCC3)c2c1 — lower, -45.8%
- CCc1nn(C)c(Cl)c1CN1C[C@@H](NC(=O)N(C)C)[C@H](C(C)C)C1 — higher, 11.4%
- Cn1cc(-c2c(C#N)c(N)nc3c2CCc2[nH]ccc2-3)cn1 — higher, -4.37%
- Cn1ccnc1-c1ccc(NC[C@H]2CCc3ccccc3O2)nn1 — higher, -5.71%
- O=C(NCCC1CCCCO1)c1cc(COc2cncc(Cl)c2)on1 (centres undefined) — higher, -1.73%
- Cc1ccccc1N1CCCN(C(=O)CCc2cccnc2)CC1 — higher, -9.2%
- C[C@@H]1CN(Cc2nc(C(N)=O)no2)CC[C@@]1(O)C1CCOCC1 — lower, -38.5%
- COc1nc2c(cc1C(=O)N1CCCOC(Cn3cccn3)C1)CCC2 (centres undefined) — lower, -52.1%
- Cc1cnn(CCNc2ncnc3c2CCN(CC2CCOC2)CC3)c1 (centres undefined) — higher, -4.24%
- O=C(NCCC1COc2ccccc2O1)c1ccc(N2CC(O)C2)nc1 (centres undefined) — higher, 72.1%
- Cc1cc(N(C)Cc2ncc[nH]2)nc(-c2ccccc2)n1 — higher, 1.68%
- CCC[C@H]1CN(Cc2cc(C)no2)C[C@@H]1NC(=O)C1(COC)CCC1 — higher, 3.06%
- CCc1ccccc1OCCN(C)C(=O)CN1CCCC1 — lower, -50.4%
- CCCc1nc(C)cc(N2CCNC(C(=O)NCc3cccnc3)C2)n1 (centres undefined) — higher, -7%
- Cc1nc(N(C)C2CCCCC2)ncc1C(C)NC(=O)c1cscn1 (centres undefined) — lower, -134%
- Cc1c[nH]c(CN(C)c2nc(C3CCCC3)nc3c2cnn3C)n1 — higher, -7.56%
- CCS(=O)(=O)N(C)c1ccc(C(=O)N2CCCC(C)C2)cc1 (centres undefined) — lower, -15.4%
- CCC(=O)N1CCc2nc3cc(OC)c(OC)cc3c(=O)n2CC1 — higher, 2.65%
- COc1ccc(C2=CCN(C(=O)C3CCS(=O)(=O)C3)CC2)cc1 (centres undefined) — higher, -7.45%
- COc1ccc(-c2nc(CN3CCN(CCO)CC3)co2)cc1 — higher, -0.0868%
- Cc1nc(CN(C)C2CCN(Cc3nc4ccccc4s3)C2)no1 (centres undefined) — higher, -4.27%
- O=C(c1cnccn1)N1CCN(Cc2csc(-c3ccccc3)n2)CC1 — higher, -3.32%
- Cn1ccc(C(=O)N2CCN(c3cc(C#N)ccn3)CC2)cc1=O — higher, -14.2%
- Cc1noc(C2CCN(C(=O)c3ccc(NC4CC4)nc3)CC2)n1 — higher, -7.1%
- Cn1cc(CCNC(=O)NCc2nnc3n2CCC3)cn1 — higher, -6.08%
- CN(C(=O)c1cccc2[nH]ncc12)C1CCN(c2ccccn2)CC1 — higher, 7.31%
- c1cnc(N2CC[C@@H](N3CCOCC3)[C@@H]2Cc2ccncc2)nc1 — higher, 2.9%
- Cc1ccc(CN2CCc3c(COCC4CC4)nn(C)c3C2)s1 — higher, 6.35%
- c1cnc(N2CCC3(COCc4cnc(-c5cccnc5)nc43)C2)nc1 (centres undefined) — higher, 2.57%
- COCCNC(=O)[C@H]1C[C@@H]2CCN(CCc3ccccc3)C[C@H]2O1 — lower, -70.3%
- c1ccc(CO[C@@H]2CN(Cc3nccs3)[C@@H]3COC[C@@H]32)nc1 — lower, -104%
- COCC(=O)NCc1cc(=O)n2c(n1)CN(C)CCC2 — lower, -103%
- O=C([C@H]1C[C@H]2OCC[C@H]2N(Cc2ccccc2F)C1)N1CCCCO1 — lower, -72.2%
- Cc1cccc(CN2CCOC3(CCCN(CC(=O)N(C)C)C3)C2)n1 (centres undefined) — lower, -106%
- Cc1ncoc1C(=O)N1C[C@H]2CCC[C@@]2(COCc2cccnc2)C1 — higher, 4.53%
- c1cncc(N2CCOCC3(CCCN(Cc4cccs4)C3)C2)c1 (centres undefined) — higher, 14.8%
- Cc1nccc(NCc2cncc3c2CCN(S(C)(=O)=O)C3)n1 — lower, -99.4%
- CC(C)N1CCO[C@@H]2CN(C(=O)Cc3cccs3)CC[C@@H]2C1 — lower, -120%
- CC(C)OCc1ncn2c1CN(Cc1ccoc1)CCC2 — lower, -75.7%
- O=C(Nc1ccccc1)[C@H]1C[C@H]2CN(Cc3cccnc3)C[C@@H]1O2 — lower, -80%
- CC1(C)[C@@H]2CC=C(CN3CCCn4nc(CCC(=O)O)cc4C3)[C@H]1C2 — lower, -40.2%
